Measured values reported in ChEMBL document CHEMBL1649446, “Comparative antipneumococcal activities of sulopenem and other drugs” (2009).
Converted amounts (≈) assume the structure as drawn.

Assays:
Assay type in all cases: functional
[1] = system: Streptococcus pneumoniae; experiment: Antimicrobial activity against Streptococcus pneumoniae isolate 3455 by agar dilution method
[2] = system: Streptococcus pneumoniae; experiment: Antimicrobial activity against Streptococcus pneumoniae isolate 1147 by agar dilution method
Outline: (§1)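 Agar dilution MIC on Mueller-Hinton agar with 5% sheep blood, inocula 10^4 CFU/spot; amoxicillin-clavulanate combined 1:2; S. pneumoniae ATCC 49619 quality control each run.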

[3] = system: Streptococcus pneumoniae; experiment: Antimicrobial activity against penicillin-susceptible Streptococcus pneumoniae by agar dilution method
[4] = system: Streptococcus pneumoniae; experiment: Antimicrobial activity against Streptococcus pneumoniae isolate 3275 by agar dilution method; outline: as §1
[5] = system: Streptococcus pneumoniae; experiment: Antimicrobial activity against Streptococcus pneumoniae 6 by time-kill analysis
Outline: (§2)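 Time-kill in cation-adjusted Mueller-Hinton broth with 5% lysed horse blood; inocula 5 × 105 to 5 × 10^6 CFU/ml; drugs at MIC, 2× and 4× MIC; 35°C shaking water bath; viable counts at 0, 3, 6, 12, 24 h. Bactericidal = ≥3 log10 CFU/ml (99.9%) drop from original inoculum; 90%/99%/99.9% killing scored per strain.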

[6] = system: Streptococcus pneumoniae; experiment: Antimicrobial activity against Streptococcus pneumoniae 11 by time-kill analysis; outline: as §2
[7] = system: Streptococcus pneumoniae; experiment: Antimicrobial activity against Streptococcus pneumoniae 2 by time-kill analysis; outline: as §2
[8] = system: Streptococcus pneumoniae; experiment: Antimicrobial activity against penicillin-intermediate Streptococcus pneumoniae by agar dilution method
[9] = system: Streptococcus pneumoniae; experiment: Antimicrobial activity against Streptococcus pneumoniae isolate 2617 by agar dilution method; outline: as §1
[10] = system: Streptococcus pneumoniae; experiment: Antimicrobial activity against Streptococcus pneumoniae isolate 3374 by agar dilution method; outline: as §1
[11] = system: Streptococcus pneumoniae; experiment: Antimicrobial activity against Streptococcus pneumoniae 9 by time-kill analysis
Outline: (§3)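 Time-kill in cation-adjusted Mueller-Hinton broth with 5% lysed horse blood; inocula 5 × 105 to 5 × 10^6 CFU/ml; drugs at MIC, 2× and 4× MIC; 35°C shaking water bath; viable counts at 0, 3, 6, 12 and 24 h. Bactericidal if ≥3 log10 CFU/ml (99.9%) reduction from original inoculum; 90% and 99% killing also scored.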

[12] = system: Streptococcus pneumoniae; experiment: Antimicrobial activity against Streptococcus pneumoniae isolate 3412 by agar dilution method; outline: as §1
[13] = system: Streptococcus pneumoniae; experiment: Antimicrobial activity against Streptococcus pneumoniae 1 by time-kill analysis; outline: as §3
[14] = system: Streptococcus pneumoniae; experiment: Antimicrobial activity against Streptococcus pneumoniae isolate 3587 by agar dilution method
[15] = system: Streptococcus pneumoniae; experiment: Antimicrobial activity against Streptococcus pneumoniae isolate 3681 by agar dilution method; outline: as §1
[16] = system: Streptococcus pneumoniae; experiment: Antimicrobial activity against penicillin-resistant Streptococcus pneumoniae by agar dilution method; outline: as §1
[17] = system: Streptococcus pneumoniae; experiment: Antimicrobial activity against Streptococcus pneumoniae 10 by time-kill analysis; outline: as §2
[18] = system: Streptococcus pneumoniae; experiment: Antimicrobial activity against Streptococcus pneumoniae isolate 2880 by agar dilution method; outline: as §1
[19] = system: Streptococcus pneumoniae; experiment: Antimicrobial activity against Streptococcus pneumoniae isolate 2688 by agar dilution method; outline: as §1
[20] = system: Streptococcus pneumoniae; experiment: Antimicrobial activity against Streptococcus pneumoniae 12 by time-kill analysis; outline: as §2
[21] = system: Streptococcus pneumoniae; experiment: Antimicrobial activity against Streptococcus pneumoniae isolate 24 by agar dilution method
[22] = system: Streptococcus pneumoniae; experiment: Antimicrobial activity against Streptococcus pneumoniae 19A by agar dilution method; outline: as §1
[23] = system: Streptococcus pneumoniae; experiment: Antimicrobial activity against Streptococcus pneumoniae isolate 1394 by agar dilution method
[24] = system: Streptococcus pneumoniae; experiment: Antimicrobial activity against Streptococcus pneumoniae 4 by time-kill analysis; outline: as §2
[25] = system: Streptococcus pneumoniae; experiment: Antimicrobial activity against Streptococcus pneumoniae isolate 3263 by agar dilution method
[26] = system: Streptococcus pneumoniae; experiment: Antimicrobial activity against Streptococcus pneumoniae isolate 3282 by agar dilution method
[27] = system: Streptococcus pneumoniae; experiment: Antimicrobial activity against Streptococcus pneumoniae isolate 3791 by agar dilution method; outline: as §1
[28] = system: Streptococcus pneumoniae; experiment: Antimicrobial activity against Streptococcus pneumoniae isolate 1564 by agar dilution method
[29] = system: Streptococcus pneumoniae; experiment: Antimicrobial activity against Streptococcus pneumoniae isolate 3481 by agar dilution method; outline: as §1
[30] = system: Streptococcus pneumoniae; experiment: Antimicrobial activity against Streptococcus pneumoniae isolate 3458 by agar dilution method
[31] = system: Streptococcus pneumoniae; experiment: Antimicrobial activity against Streptococcus pneumoniae isolate 1424 by agar dilution method; outline: as §1
[32] = system: Streptococcus pneumoniae; experiment: Antimicrobial activity against Streptococcus pneumoniae 7 by time-kill analysis; outline: as §2
[33] = system: Streptococcus pneumoniae; experiment: Antimicrobial activity against Streptococcus pneumoniae isolate 1055 by agar dilution method
[34] = system: Streptococcus pneumoniae; experiment: Antimicrobial activity against Streptococcus pneumoniae 8 by time-kill analysis; outline: as §2
[35] = system: Streptococcus pneumoniae; experiment: Antimicrobial activity against Streptococcus pneumoniae isolate 2874 by agar dilution method; outline: as §1
[36] = system: Streptococcus pneumoniae; experiment: Antimicrobial activity against Streptococcus pneumoniae isolate 37 by agar dilution method; outline: as §1
[37] = system: Streptococcus pneumoniae; experiment: Antimicrobial activity against Streptococcus pneumoniae isolate 3260 by agar dilution method
[38] = system: Streptococcus pneumoniae; experiment: Antimicrobial activity against Streptococcus pneumoniae isolate 3346 by agar dilution method
[39] = system: Streptococcus pneumoniae; experiment: Antimicrobial activity against Streptococcus pneumoniae 3 by time-kill analysis; outline: as §2
[40] = system: Streptococcus pneumoniae; experiment: Antimicrobial activity against Streptococcus pneumoniae isolate 33 by agar dilution method; outline: as §1
[41] = system: Streptococcus pneumoniae; experiment: Antimicrobial activity against Streptococcus pneumoniae isolate 4755 by agar dilution method; outline: as §1
[42] = system: Streptococcus pneumoniae; experiment: Antimicrobial activity against Streptococcus pneumoniae isolate 1146 by agar dilution method; outline: as §1
[43] = system: Streptococcus pneumoniae; experiment: Antimicrobial activity against Streptococcus pneumoniae isolate 1397 by agar dilution method; outline: as §1
[44] = system: Streptococcus pneumoniae; experiment: Antimicrobial activity against Streptococcus pneumoniae isolate 4747 by agar dilution method; outline: as §1
[45] = system: Streptococcus pneumoniae; experiment: Antimicrobial activity against Streptococcus pneumoniae isolate 2686 by agar dilution method; outline: as §1
[46] = system: Streptococcus pneumoniae; experiment: Antimicrobial activity against Streptococcus pneumoniae 5 by time-kill analysis; outline: as §3
[47] = system: Streptococcus pneumoniae; experiment: Antimicrobial activity against Streptococcus pneumoniae isolate 1384 by agar dilution method; outline: as §1

COc1c(N2CCNC(C)C2)c(F)cc2c(=O)c(C(=O)O)cn(C3CC3)c12 (configuration not stated) [GATIFLOXACIN]
MIC [1]: 0.5 µg/mL (≈ 1.33 µM) | MIC [2]: 4 µg/mL (≈ 10.7 µM) | MIC50 [3]: 0.5 µg/mL (≈ 1.33 µM) | MIC90 [3]: 4 µg/mL (≈ 10.7 µM) | MIC [4]: 0.25 µg/mL (≈ 0.666 µM) | MIC [5]: 0.25 µg/mL (≈ 0.666 µM) | MIC [6]: 0.5 µg/mL (≈ 1.33 µM) | MIC [7]: 0.25 µg/mL (≈ 0.666 µM) | MIC50 [8]: 0.25 µg/mL (≈ 0.666 µM) | MIC90 [8]: 0.5 µg/mL (≈ 1.33 µM) | MIC [9]: 0.5 µg/mL (≈ 1.33 µM) | MIC [10]: 0.25 µg/mL (≈ 0.666 µM) | MIC [11]: 0.5 µg/mL (≈ 1.33 µM) | MIC [12]: 0.25 µg/mL (≈ 0.666 µM) | MIC [13]: 4 µg/mL (≈ 10.7 µM) | MIC [14]: 0.25 µg/mL (≈ 0.666 µM) | MIC [15]: 0.5 µg/mL (≈ 1.33 µM) | MIC50 [16]: 0.5 µg/mL (≈ 1.33 µM) | MIC90 [16]: 1 µg/mL (≈ 2.66 µM) | MIC [17]: 0.25 µg/mL (≈ 0.666 µM) | MIC [18]: 0.25 µg/mL (≈ 0.666 µM) | MIC [19]: 0.5 µg/mL (≈ 1.33 µM) | MIC [20]: 0.25 µg/mL (≈ 0.666 µM) | MIC [21]: 0.5 µg/mL (≈ 1.33 µM) | MIC50 [22]: 0.5 µg/mL (≈ 1.33 µM) | MIC90 [22]: 0.5 µg/mL (≈ 1.33 µM) | MIC [23]: 0.5 µg/mL (≈ 1.33 µM) | MIC [24]: 4 µg/mL (≈ 10.7 µM) | MIC [25]: 0.25 µg/mL (≈ 0.666 µM) | MIC [26]: 0.125 µg/mL (≈ 0.333 µM) | MIC [27]: 0.5 µg/mL (≈ 1.33 µM) | MIC [28]: 0.5 µg/mL (≈ 1.33 µM) | MIC [29]: 0.25 µg/mL (≈ 0.666 µM) | MIC [30]: 0.5 µg/mL (≈ 1.33 µM) | MIC [31]: 0.25 µg/mL (≈ 0.666 µM) | MIC [32]: 0.5 µg/mL (≈ 1.33 µM) | MIC [33]: 16 µg/mL (≈ 42.6 µM) | MIC [34]: 0.25 µg/mL (≈ 0.666 µM) | MIC [35]: 0.5 µg/mL (≈ 1.33 µM) | MIC [36]: 0.5 µg/mL (≈ 1.33 µM) | MIC [37]: 0.125 µg/mL (≈ 0.333 µM) | MIC [38]: 0.125 µg/mL (≈ 0.333 µM) | MIC [39]: 0.25 µg/mL (≈ 0.666 µM) | MIC [40]: 0.5 µg/mL (≈ 1.33 µM) | MIC [41]: 0.25 µg/mL (≈ 0.666 µM) | MIC [42]: 2 µg/mL (≈ 5.33 µM) | MIC [43]: 0.5 µg/mL (≈ 1.33 µM) | MIC [44]: 0.125 µg/mL (≈ 0.333 µM) | MIC [45]: 0.25 µg/mL (≈ 0.666 µM) | MIC [46]: 0.5 µg/mL (≈ 1.33 µM) | MIC [47]: 0.5 µg/mL (≈ 1.33 µM)

C[C@@H](O)[C@H]1C(=O)N2C(C(=O)O)=C(SCCNC=N)C[C@H]12 [IMIPENEM ANHYDROUS]
MIC [1]: 0.5 µg/mL (≈ 1.67 µM) | MIC [2]: 0.5 µg/mL (≈ 1.67 µM) | MIC50 [3]: 0.008 µg/mL (≈ 0.0267 µM) | MIC90 [3]: 0.008 µg/mL (≈ 0.0267 µM) | MIC [4]: 0.03 µg/mL (≈ 0.1 µM) | MIC [5]: 0.03 µg/mL (≈ 0.1 µM) | MIC [6]: 0.25 µg/mL (≈ 0.835 µM) | MIC [7]: 0.004 µg/mL (≈ 0.0134 µM) | MIC50 [8]: 0.03 µg/mL (≈ 0.1 µM) | MIC90 [8]: 0.125 µg/mL (≈ 0.418 µM) | MIC [9]: 0.125 µg/mL (≈ 0.418 µM) | MIC [10]: 0.125 µg/mL (≈ 0.418 µM) | MIC [11]: 0.03 µg/mL (≈ 0.1 µM) | MIC [12]: 0.125 µg/mL (≈ 0.418 µM) | MIC [13]: 0.004 µg/mL (≈ 0.0134 µM) | MIC [14]: 0.125 µg/mL (≈ 0.418 µM) | MIC [15]: 0.125 µg/mL (≈ 0.418 µM) | MIC50 [16]: 0.25 µg/mL (≈ 0.835 µM) | MIC90 [16]: 0.25 µg/mL (≈ 0.835 µM) | MIC [17]: 0.03 µg/mL (≈ 0.1 µM) | MIC [18]: 0.25 µg/mL (≈ 0.835 µM) | MIC [19]: 0.25 µg/mL (≈ 0.835 µM) | MIC [20]: 0.25 µg/mL (≈ 0.835 µM) | MIC [21]: 0.25 µg/mL (≈ 0.835 µM) | MIC50 [22]: 0.5 µg/mL (≈ 1.67 µM) | MIC90 [22]: 0.5 µg/mL (≈ 1.67 µM) | MIC [23]: 0.25 µg/mL (≈ 0.835 µM) | MIC [24]: 0.25 µg/mL (≈ 0.835 µM) | MIC [25]: 0.06 µg/mL (≈ 0.2 µM) | MIC [26]: 0.125 µg/mL (≈ 0.418 µM) | MIC [27]: 0.125 µg/mL (≈ 0.418 µM) | MIC [28]: 0.125 µg/mL (≈ 0.418 µM) | MIC [29]: 0.125 µg/mL (≈ 0.418 µM) | MIC [30]: 0.5 µg/mL (≈ 1.67 µM) | MIC [31]: 0.25 µg/mL (≈ 0.835 µM) | MIC [32]: 0.5 µg/mL (≈ 1.67 µM) | MIC [33]: 0.25 µg/mL (≈ 0.835 µM) | MIC [34]: 0.25 µg/mL (≈ 0.835 µM) | MIC [35]: 0.25 µg/mL (≈ 0.835 µM) | MIC [36]: 0.25 µg/mL (≈ 0.835 µM) | MIC [37]: 0.25 µg/mL (≈ 0.835 µM) | MIC [38]: 0.25 µg/mL (≈ 0.835 µM) | MIC [39]: 0.06 µg/mL (≈ 0.2 µM) | MIC [40]: 0.5 µg/mL (≈ 1.67 µM) | MIC [41]: 0.125 µg/mL (≈ 0.418 µM) | MIC [42]: 0.5 µg/mL (≈ 1.67 µM) | MIC [43]: 0.25 µg/mL (≈ 0.835 µM) | MIC [44]: 0.125 µg/mL (≈ 0.418 µM) | MIC [45]: 0.25 µg/mL (≈ 0.835 µM) | MIC [46]: 0.5 µg/mL (≈ 1.67 µM) | MIC [47]: 0.125 µg/mL (≈ 0.418 µM)
